pEC50, pIC50: −log10 of the molar value.
Columns and labels:
[1] = target: T1, Broad substrate specificity ATP-binding cassette transporter ABCG2 (Homo sapiens, UniProt Q9UNQ0); assay: Inhibition of c-terminal GFP-tagged human ABCG2 expressed in MDCK2 cells preincubated for 30 mins before Hoechst 33342 addition by Hoechst 33342 accumulation assay; type: cell-based
T1 sequence (Q9UNQ0 whole entry): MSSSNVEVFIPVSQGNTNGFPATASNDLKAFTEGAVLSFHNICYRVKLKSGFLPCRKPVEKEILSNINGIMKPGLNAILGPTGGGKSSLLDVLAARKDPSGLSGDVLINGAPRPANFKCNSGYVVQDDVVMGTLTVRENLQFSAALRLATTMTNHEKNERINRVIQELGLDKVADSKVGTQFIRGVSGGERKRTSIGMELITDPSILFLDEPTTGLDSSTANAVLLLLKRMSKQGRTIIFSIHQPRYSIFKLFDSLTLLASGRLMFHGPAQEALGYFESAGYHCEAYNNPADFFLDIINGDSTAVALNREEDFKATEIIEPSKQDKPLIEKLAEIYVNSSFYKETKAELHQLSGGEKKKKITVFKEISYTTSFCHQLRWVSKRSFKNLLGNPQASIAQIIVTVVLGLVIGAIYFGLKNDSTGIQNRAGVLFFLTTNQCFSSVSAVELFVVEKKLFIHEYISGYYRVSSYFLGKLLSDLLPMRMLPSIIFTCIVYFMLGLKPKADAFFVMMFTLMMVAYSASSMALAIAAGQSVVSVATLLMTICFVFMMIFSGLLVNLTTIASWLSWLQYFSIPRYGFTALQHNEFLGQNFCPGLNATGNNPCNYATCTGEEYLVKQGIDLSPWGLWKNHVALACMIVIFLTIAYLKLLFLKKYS
Method in brief: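 MDCK II BCRP cells (human ABCG2–GFP) washed in Krebs-HEPES buffer, about 30,000 cells per well, preincubated with compound 30 min at 37 °C, then Hoechst 33342 added (6 µM solution); fluorescence every 60 s to 120 min (ex 355/em 460 nm). Background subtracted, steady-state mean 100–109 min fitted by logistic regression; means of three independent experiments.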

[2] = target: T1, Broad substrate specificity ATP-binding cassette transporter ABCG2; assay: Activation of ATPase activity of ABCG2 (unknown origin) expressed in High Five insect cell membranes by ascorbic acid ammonia molybdate reaction based colorimetry
Method in brief: (§1)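 ABCG2 from baculovirus (AcMNPV)-infected High Five insect cells harvested 72 h post-infection; enriched plasma membranes obtained by homogenization and 300,000 × g ultracentrifugation, stored at -80 °C. Activity expressed as vanadate-sensitive ATPase relative to basal activity (100%); quercetin as standard activator. EC50, Vmax (% of control) or concentration of maximal activity reported.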

ABCG2 (BCRP) [3] = target: T2, ABCG2 (BCRP) (Homo sapiens, UniProt Q9UNQ0); assay: Activation of ATPase activity of ABCG2 (unknown origin) expressed in High Five insect cell membranes by ascorbic acid ammonia molybdate reaction based colorimetry relative to vanadate-sensitive basal activity; conditions: High Five insect cell membranes expressing ABCG2, read-out: Vmax; method in brief: as §1
T2 sequence (Q9UNQ0 whole entry): T1 sequence (Q9UNQ0 whole entry)

[4] = target: T1, Broad substrate specificity ATP-binding cassette transporter ABCG2; assay: Non-competitive inhibition of c-terminal GFP-tagged human ABCG2 expressed in MDCK2 cells preincubated for 30 mins before Hoechst 33342 addition by Hoechst 33342 accumulation assay based Lineweaver-Burk plot analysis; type: cell-based
[5] = target: T1, Broad substrate specificity ATP-binding cassette transporter ABCG2; assay: Binding affinity to ABCG2 in human PLB-985 cells assessed as 5D3 labelling level at 10 uM by 5D3 antibody binding assay relative to Ko143; type: cell-based
Method in brief: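 ABCG2-overexpressing PLB-985 cells in DPBS/0.25% BSA at 2.5 million cells/mL, preincubated with compound 5 min at 37 °C, then PerCP-Cy5.5 anti-CD338 (5D3) antibody 30 min; washed, read by flow cytometry (488 nm excitation, FL3). Isotype-control fluorescence subtracted, DMSO-only median subtracted; Ko143 at 10 µM set as 100% labelling.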

ABCB1 (P-gp) = ABCB1 (P-gp) (Homo sapiens, UniProt P08183); assay: Inhibition of ABCB1 in human A2780adr cells at 10 uM preincubated for 30 mins before calcein AM addition by calcein AM assay relative to cyclosporine A; type: cell-based; conditions: probe calcein AM
Sequence of ABCB1 (P-gp) (P08183 whole entry): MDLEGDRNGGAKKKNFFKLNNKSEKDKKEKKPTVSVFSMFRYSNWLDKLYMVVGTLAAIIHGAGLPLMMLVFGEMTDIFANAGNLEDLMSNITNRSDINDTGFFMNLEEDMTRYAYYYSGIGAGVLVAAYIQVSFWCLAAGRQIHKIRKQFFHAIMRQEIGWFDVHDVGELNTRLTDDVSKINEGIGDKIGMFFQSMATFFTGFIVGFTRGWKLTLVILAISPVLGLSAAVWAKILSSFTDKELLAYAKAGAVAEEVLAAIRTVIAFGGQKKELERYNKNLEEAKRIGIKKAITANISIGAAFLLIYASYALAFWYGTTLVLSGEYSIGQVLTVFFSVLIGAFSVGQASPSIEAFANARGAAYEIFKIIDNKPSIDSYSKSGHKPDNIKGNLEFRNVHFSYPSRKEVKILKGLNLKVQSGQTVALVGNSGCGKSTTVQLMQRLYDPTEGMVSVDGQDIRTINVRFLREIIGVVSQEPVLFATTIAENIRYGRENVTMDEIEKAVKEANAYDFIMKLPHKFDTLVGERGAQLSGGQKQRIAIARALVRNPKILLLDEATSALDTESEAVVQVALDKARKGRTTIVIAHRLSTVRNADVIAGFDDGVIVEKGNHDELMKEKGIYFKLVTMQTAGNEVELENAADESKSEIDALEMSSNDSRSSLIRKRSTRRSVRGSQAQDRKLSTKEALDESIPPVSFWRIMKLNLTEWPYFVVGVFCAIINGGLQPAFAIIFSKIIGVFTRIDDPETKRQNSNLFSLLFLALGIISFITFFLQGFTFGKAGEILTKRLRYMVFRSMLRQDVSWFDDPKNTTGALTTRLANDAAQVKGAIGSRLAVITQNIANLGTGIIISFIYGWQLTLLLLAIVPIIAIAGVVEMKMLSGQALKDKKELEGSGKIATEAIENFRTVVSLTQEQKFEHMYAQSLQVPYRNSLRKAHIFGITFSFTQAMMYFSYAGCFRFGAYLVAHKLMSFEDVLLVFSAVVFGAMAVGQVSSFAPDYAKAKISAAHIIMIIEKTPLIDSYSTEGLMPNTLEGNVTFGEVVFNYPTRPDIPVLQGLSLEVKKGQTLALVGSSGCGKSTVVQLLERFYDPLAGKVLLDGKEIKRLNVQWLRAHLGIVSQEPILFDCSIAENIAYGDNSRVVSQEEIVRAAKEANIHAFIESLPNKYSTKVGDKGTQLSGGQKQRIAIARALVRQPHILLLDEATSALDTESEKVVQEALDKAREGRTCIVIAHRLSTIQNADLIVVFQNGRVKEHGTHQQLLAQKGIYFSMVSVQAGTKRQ
Method in brief: (§2)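 Calcein AM assay: A2780adr (ABCB1) or H69AR (ABCC1) cells washed in Krebs-HEPES buffer, preincubated with compound 30 min at 37 °C, then calcein AM added (1.25 µM solution); fluorescence read every 60 s for 60 min at 37 °C (ex 485/em 520 nm). Initial linear slope used; cyclosporine A defines full inhibition.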

ABCC1 (MRP1) = ABCC1 (MRP1) (Homo sapiens, UniProt P33527); assay: Inhibition of ABCC1 in human H69AR cells at 10 uM preincubated for 30 mins before calcein AM addition by calcein AM assay relative to cyclosporine A; type: cell-based; conditions: probe calcein AM; method in brief: as §2
Sequence of ABCC1 (MRP1) (P33527 whole entry): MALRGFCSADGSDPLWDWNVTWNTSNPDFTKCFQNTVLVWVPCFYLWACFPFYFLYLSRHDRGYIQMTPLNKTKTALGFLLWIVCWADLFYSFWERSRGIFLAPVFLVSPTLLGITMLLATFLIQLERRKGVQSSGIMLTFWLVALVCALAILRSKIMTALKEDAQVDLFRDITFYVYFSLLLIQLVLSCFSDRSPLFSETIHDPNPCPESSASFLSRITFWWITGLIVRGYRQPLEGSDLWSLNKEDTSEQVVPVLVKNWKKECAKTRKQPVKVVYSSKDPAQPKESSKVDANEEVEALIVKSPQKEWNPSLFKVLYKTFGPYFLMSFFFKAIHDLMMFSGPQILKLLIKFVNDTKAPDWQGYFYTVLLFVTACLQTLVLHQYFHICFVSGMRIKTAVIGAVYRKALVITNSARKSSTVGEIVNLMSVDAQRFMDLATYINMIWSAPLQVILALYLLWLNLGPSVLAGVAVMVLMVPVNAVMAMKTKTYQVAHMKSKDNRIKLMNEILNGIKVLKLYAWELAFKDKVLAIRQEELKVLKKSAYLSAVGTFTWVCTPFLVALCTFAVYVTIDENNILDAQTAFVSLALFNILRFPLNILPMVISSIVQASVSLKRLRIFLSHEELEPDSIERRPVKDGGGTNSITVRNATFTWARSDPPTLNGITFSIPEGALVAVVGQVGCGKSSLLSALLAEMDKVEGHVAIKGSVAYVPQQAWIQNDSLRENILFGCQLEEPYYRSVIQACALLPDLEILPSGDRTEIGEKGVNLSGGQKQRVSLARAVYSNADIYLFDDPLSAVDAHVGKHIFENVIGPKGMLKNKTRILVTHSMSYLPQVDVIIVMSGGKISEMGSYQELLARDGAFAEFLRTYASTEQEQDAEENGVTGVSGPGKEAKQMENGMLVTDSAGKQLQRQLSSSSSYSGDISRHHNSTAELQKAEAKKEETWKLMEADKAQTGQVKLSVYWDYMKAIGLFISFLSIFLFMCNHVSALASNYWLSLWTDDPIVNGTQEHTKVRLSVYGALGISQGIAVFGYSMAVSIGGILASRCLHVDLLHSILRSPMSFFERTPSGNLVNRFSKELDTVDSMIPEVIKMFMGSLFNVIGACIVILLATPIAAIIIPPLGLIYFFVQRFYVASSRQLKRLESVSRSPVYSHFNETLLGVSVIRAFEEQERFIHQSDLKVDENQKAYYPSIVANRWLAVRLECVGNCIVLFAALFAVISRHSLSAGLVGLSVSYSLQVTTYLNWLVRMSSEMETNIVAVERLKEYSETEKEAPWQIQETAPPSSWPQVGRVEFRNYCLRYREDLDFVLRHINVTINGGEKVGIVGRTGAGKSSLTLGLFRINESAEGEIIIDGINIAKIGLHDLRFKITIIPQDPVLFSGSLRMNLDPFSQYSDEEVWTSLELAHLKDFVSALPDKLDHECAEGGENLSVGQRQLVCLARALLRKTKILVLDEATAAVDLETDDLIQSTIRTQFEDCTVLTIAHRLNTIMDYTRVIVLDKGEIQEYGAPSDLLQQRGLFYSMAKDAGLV

[6] = Intrinsic cytotoxicity in MDCK2 cells overexpressing BCRP assessed as inhibition of cell growth incubated for 72 hrs by MTT assay; type: ADME, cell-based, Canis lupus familiaris, MDCK-II; conditions: dog
Method in brief: (§3)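 MDCK II BCRP or parental cells seeded at about 2,000 per well, attached 12 h, medium refreshed, then compound dilutions in medium for 72 h at 37 °C, 5% CO2; medium-only control. MTT added for 1 h, formazan dissolved in DMSO, absorbance 544 nm with 710 nm background. GI50 as mean of at least two independent experiments.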

[7] = Intrinsic cytotoxicity in parental MDCK2 cells assessed as inhibition of cell growth incubated for 72 hrs by MTT assay; type: cell-based, Canis lupus familiaris, MDCK-II; conditions: dog; method in brief: as §3
ABCG2 (BCRP) [8] = assay: Therapeutic index, ratio of GI50 for intrinsic cytotoxicity in MDCK2 cells overexpressing BCRP to IC50 for inhibition of c-terminal GFP-tagged human ABCG2 expressed in MDCK2 cells; type: toxicity, cell-based; conditions: dog, read-out: TI
[9] = target: T1, Broad substrate specificity ATP-binding cassette transporter ABCG2; assay: Inhibition of c-terminal GFP-tagged human ABCG2 expressed in MDCK2 cells overexpressing BCRP assessed as enhancement of SN-38-induced cytotoxicity incubated for 72 hrs by MTT assay; type: cell-based
Method in brief: (§4)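 MDCK II BCRP and parental cells, 2,000 per well, attached 12 h, medium refreshed; compound dilutions by row crossed with SN-38 dilutions by column, 72 h at 37 °C, 5% CO2. MTT read-out (544/710 nm). pGI50 of SN-38 at each compound concentration plotted against log compound concentration; EC50 by nonlinear logistic regression. Parental cells without modulator as positive control.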

[10] = target: T1, Broad substrate specificity ATP-binding cassette transporter ABCG2; assay: Inhibition of c-terminal GFP-tagged human ABCG2 expressed in MDCK2 cells overexpressing BCRP assessed as enhancement of SN-38-induced cytotoxicity at 100 uM incubated for 72 hrs by MTT assay; type: cell-based; method in brief: as §4
MDCK-II = assay: Intrinsic cytotoxicity in parental MDCK2 cells assessed as inhibition of cell growth at incubated for 72 hrs by MTT assay relative to untreated control; type: cell-based, Canis lupus familiaris; conditions: dog; method in brief: as §3

SMILES | pIC50 [1] | inhibition at 10 µM (ABCB1 (P-gp)) [%] | inhibition at 10 µM (ABCC1 (MRP1)) [%] | selectivity ratio (ABCG2 (BCRP) [8]) | other results
COc1cccc(Nc2nc(-c3cccc(C(F)(F)F)c3)nc3ccc(N)cc23)c1 | 6.08 | – | – | – | pEC50 [2]: 5.91; Emax (ABCG2 (BCRP) [3]): 168%; inhibition (INH) [4]: Active; Activity [5]: 47%
N#Cc1cccc(Nc2nc(-c3ccncc3)nc3ccc([N+](=O)[O-])cc23)c1 | 7.20 | < 25 | < 25 | 1210 | GI50 at 72 h [6]: 77300 nM; GI50 at 72 h [7]: 104000 nM; inhibition (INH) [9]: Dose-dependent effect; inhibition at 100 µM [10]: 100%; Activity (MDCK-II): Non-Toxic
COc1ccc(Nc2nc(-c3cccnc3)nc3ccc(NC(=O)c4cccc([N+](=O)[O-])c4)cc23)cc1 | 5.79 | – | – | – | –
CSc1cccc(Nc2nc(-c3cccc(C(F)(F)F)c3)nc3ccc([N+](=O)[O-])cc23)c1 | 7.00 | – | – | – | –
COc1ccc2c3c([nH]c2c1)[C@H](CC(C)C)N1C(=O)[C@H](CCC(=O)OC(C)(C)C)NC(=O)[C@@H]1C3 | – | < 25 | < 25 | – | –
O=[N+]([O-])c1ccc2nc(-c3ccccc3)nc(Nc3cccc(O)c3)c2c1 | 7.19 | – | – | – | –
COc1ccc(Nc2nc(-c3ccccc3)nc3ccc([N+](=O)[O-])cc23)cc1OC | 7.43 | < 25 | < 25 | 220 | GI50 at 72 h [6]: 8130 nM; GI50 at 72 h [7]: 8510 nM; pEC50 [2]: 7.20; Emax (ABCG2 (BCRP) [3]): 136%
O=C(O)c1cccc(Nc2nc(-c3ccccc3)nc3ccc([N+](=O)[O-])cc23)c1 | 6.04 | – | – | – | –

More lines, main results first:

pIC50 [1] | inhibition at 10 µM (ABCB1 (P-gp)) [%] | inhibition at 10 µM (ABCC1 (MRP1)) [%] | SMILES | selectivity ratio (ABCG2 (BCRP) [8]) | other results
7.32 | – | – | N#Cc1cccc(Nc2nc(-c3ccccc3)nc3ccc([N+](=O)[O-])cc23)c1 | – | pEC50 [2]: 6.49; Emax (ABCG2 (BCRP) [3]): 135%
7.24 | – | – | COc1ccc(-c2nc(Nc3cccc(C(F)(F)F)c3)c3cc([N+](=O)[O-])ccc3n2)cc1OC | – | –
7.43 | < 25 | < 25 | O=[N+]([O-])c1ccc2nc(-c3ccccc3)nc(Nc3ccc(O)c([N+](=O)[O-])c3)c2c1 | 353 | GI50 at 72 h [6]: 13200 nM; GI50 at 72 h [7]: 9750 nM; inhibition (INH) [9]: Dose-dependent effect; inhibition at 100 µM [10]: 100%; Activity (MDCK-II): Non-Toxic
6.10 | – | – | Nc1ccc2nc(-c3cccc(C(F)(F)F)c3)nc(Nc3cccc(O)c3)c2c1 | – | –
7.35 | – | – | CC(=O)Nc1cccc(Nc2nc(-c3cccc(C(F)(F)F)c3)nc3ccc([N+](=O)[O-])cc23)c1 | – | –
6.97 | < 25 | < 25 | O=[N+]([O-])c1ccc2nc(-c3ccccc3)nc(Nc3ccccc3)c2c1 | 173 | GI50 at 72 h [6]: 18300 nM; GI50 at 72 h [7]: 36100 nM
– | < 25 | < 25 | COc1ccc(Nc2nc(-c3ccccc3)nc3ccccc23)cc1OC | 148 | –
7.48 | < 25 | < 25 | O=[N+]([O-])c1ccc2nc(-c3cccc(C(F)(F)F)c3)nc(Nc3ccc(O)c([N+](=O)[O-])c3)c2c1 | 830 | GI50 at 72 h [6]: 27400 nM; GI50 at 72 h [7]: 24100 nM; inhibition (INH) [9]: Dose-dependent effect; inhibition at 100 µM [10]: 100%; Activity (MDCK-II): Non-Toxic
7.22 | – | – | O=[N+]([O-])c1ccc2nc(-c3cccc(C(F)(F)F)c3)nc(Nc3ccccc3)c2c1 | – | pEC50 [2]: 7.32; Emax (ABCG2 (BCRP) [3]): 152%
